Bioassay records (PubChem BioAssay)
Most compounds without a hit are left out; they make up all but 4.8% or so of the library.
PAFAH1B2 inh: PAFAH1B2 (human) inhibition. P68402. AID 492953. inhibition, % at 3.39 µM. recombinant PAFAH1B2, FP-rhodamine activity probe, fluorescence polarization. 340,000 tested, 1.2% active;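 active = inhibition above the mean of all tested compounds plus 3 SD, cut at about 24% in these data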;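 note: 0% = enzyme with DMSO and 100% = wells lacking PAFAH1B2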
Target sequence (P68402 whole entry, looked up): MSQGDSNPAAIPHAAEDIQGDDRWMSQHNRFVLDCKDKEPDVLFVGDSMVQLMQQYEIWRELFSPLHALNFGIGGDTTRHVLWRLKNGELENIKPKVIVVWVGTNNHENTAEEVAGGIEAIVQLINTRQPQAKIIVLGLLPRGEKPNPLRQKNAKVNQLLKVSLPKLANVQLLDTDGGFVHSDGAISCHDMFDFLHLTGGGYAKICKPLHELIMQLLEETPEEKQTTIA
PAFAH2 inh: inhibitors of human PAFAH2; Q99487; inhibition, % at 3.39 µM; AID 492956; 340,000 tested, 0.99% active; recombinant PAFAH2, FP-rhodamine activity probe, fluorescence polarization;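 active = inhibition above the mean over all tested compounds plus 3 SD, cut at about 30% in these data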;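 note: inhibitors block probe labeling of enzyme so polarization drops; 0% = enzyme with DMSO and 100% = wells lacking PAFAH2 protein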
PAFAH1B3 inh: PAFAH1B3 (human) inhibition; Q15102; recombinant PAFAH1B3, FP-rhodamine probe, fluorescence polarization; inhibition, % at 3.39 µM; 340,000 tested, 0.28% active;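 active = inhibition above the screen-wide average of all tested compounds plus 3 SD, cut at about 25% in these data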;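 note: 0% = enzyme with DMSO only and 100% = wells lacking PAFAH1B3 protein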
Target sequence (Q15102 whole entry, looked up): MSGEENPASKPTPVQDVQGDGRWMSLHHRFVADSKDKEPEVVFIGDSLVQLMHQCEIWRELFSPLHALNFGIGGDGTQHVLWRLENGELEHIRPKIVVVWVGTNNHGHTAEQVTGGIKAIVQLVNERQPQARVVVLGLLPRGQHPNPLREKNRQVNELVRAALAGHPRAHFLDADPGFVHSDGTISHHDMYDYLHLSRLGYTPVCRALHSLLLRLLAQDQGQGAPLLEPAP
pPAFAH FP inh: pPAFAH (human) enzyme inhibition; recombinant pPAFAH, FP-rhodamine probe fluorescence polarization; 330,000 tested, 1.5% active; inhibition, % at 3.39 µM; Q13093;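 active = inhibition above the mean inhibition across the screen plus 3 SD, cut at about 25% in these data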;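 note: inhibitors block binding of the rhodamine activity-based probe so polarization drops; 0% = enzyme with DMSO and 100% = wells lacking pPAFAH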
UCH37 DUB inh: human UCH37 deubiquitinating enzyme inhibition; Q9Y5K5; purified proteasome/UCH37, Ub-AMC cleavage fluorescence; inhibition, % (no concentration beside the values); 330,000 tested, 0.33% active;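 active = mean inhibition over replicate wells above about 20%, limit read from the data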;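 note: 0% = compound-free wells with enzyme and 100% = wells lacking proteasome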
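Material: Human UCH37 enzyme supplied as purified proteasome complex | Schedule: 30 min preincubation with enzyme, 25 min cleavage at room temperature | Detection: AMC fluorescence 355/460 nm | Measure: % inhibition of Ub-AMC cleavage fluorescence | Controls: Wells without proteasome as full block, compound-free enzyme plus substrate as uninhibited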
NR3A LBD binder: modulates the human NR3A ligand-binding domain. NR3A LBD differential scanning fluorimetry, Tm shift; 0% = protein alone, 100% = glycine-bound protein. Tm shift relative to glycine control, % at 25 µM. 340,000 tested, 2.5% active. AID 1259313;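 active = melting temperature shift of at least 10% of the positive control shift, at one fixed dose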
Active calls of the source: *; · = no result given.

SMILES	PAFAH1B2 inh	PAFAH2 inh	PAFAH1B3 inh	pPAFAH FP inh	UCH37 DUB inh	NR3A LBD binder
CCn1cnc2cc(NCc3ccncc3)ccc21	-0.6	-0.7	5.2	-8.2	3.9	0.5
O=C(Oc1ccc(C=NNC(=O)c2ccccn2)cc1)c1cccc(Br)c1	·	·	·	·	-19.7	·
O=C(N=Nc1c(O)[nH]c2ccccc12)c1cc(-c2ccc(F)cc2)n[nH]1	-6.6	3.3	5.6	4.7	5.4	19.3*
O=C(CSc1ncnc2[nH]ncc12)Nc1nc(-c2ccc(F)c(F)c2)cs1	-17.3	-43.4	-25.1	-36.3	-2.1	20.2*
S=C1Cc2ccccc2N1	17.9	41.3*	28.9*	·	81.2*	4.1
Cl/C(C=Nn1cnnc1)=C/c1ccccc1	·	·	·	·	3.3	·
Cc1cc(C)n(-c2nnc(C)n2N=Cc2cc(Br)ccc2OCc2ccccc2)n1	·	·	·	·	-0.4	·
Cc1ccc(S(=O)(=O)N2CCCCC2)cc1NC(=O)c1ccccc1Cl	10.3	0.1	12.6	2.9	·	-1.2
COc1cc(C=NNS(=O)(=O)c2ccc(Br)cc2)ccc1O	·	·	·	·	1.7	·
CCNc1nc(NCC)n2c(SCC(=O)Nc3c(C)cccc3C)nnc2n1	-2.6	-3.5	4.2	3.4	-2.7	0.5
COc1cc(C=NNC(=O)CCn2c3ccccc3c3ccccc32)cc(OC)c1OC	·	·	·	·	-0.9	·
CC1(C)CC(=O)CC(=O)C1=NNc1c(Cl)cc(Cl)cc1Cl	·	·	·	·	6.6	·
CC(C)C1NC(=S)N(C2CCCCC2)C1=O (stereo not given)	3.7	11.3	4.0	5.9	0.7	3.4
COc1cc(C=NNC(=O)Cn2nnc3ccccc32)ccc1O	·	·	·	·	2.2	·
COc1ccc(CC(=NOC(C)=O)c2ccc(OC)cc2)cc1	·	·	·	·	4.7	·
O=C(O)CC(NS(=O)(=O)c1ccc(Br)cc1)c1ccco1 (stereo not given)	27.8*	7.0	0.7	0.4	-0.9	1.5
NC(=NOC(=O)COc1ccc([N+](=O)[O-])cc1)c1ccncc1	·	·	·	·	1.5	·
COc1ccc(N(CC(=O)Nc2cc(C)ccc2C)S(=O)(=O)c2ccccc2[N+](=O)[O-])c(OC)c1	0.9	-5.9	3.6	28.8*	5.2	-3.2
CC(=NNC(=O)Cn1nc(C)cc1C)c1ccc([N+](=O)[O-])cc1	·	·	·	·	2.0	·
CC(C)(C)c1ccc(-n2ncc3c2CCCC3NC(=O)CCN2CCCCC2=O)cc1 (stereo not given)	2.3	25.8	9.1	64.0*	1.1	-1.2
Cc1ccc(C=NN2CCN(C3c4ccccc4-c4ccccc43)CC2)s1	·	·	·	·	0.0	·
CCOC(=O)N=Nc1c2ccccc2c2nc3no[nH]c3nc12	·	·	·	·	6.7	24.6*
CCN(CC)c1ccc(/C=N/N2C(=O)c3ccccc3C2=O)c(O)c1	1.6	2.6	-6.2	0.3	·	23.6*
COc1ccc(C=NNc2ncnc3c2[nH]c2ccccc23)c(OC)c1OC	·	·	·	·	-19.1	·
CS(=O)(=O)c1ccc(Cl)c(NC(=O)COC(=O)CCCN2C(=O)c3cccc4cccc(c34)C2=O)c1	-1.0	12.9	4.2	0.4	-60.1	2.2
SMILES	PAFAH1B2 inh	PAFAH2 inh	PAFAH1B3 inh	pPAFAH FP inh	UCH37 DUB inh	NR3A LBD binder
CSc1ccccc1NC(=O)C(=O)c1c[nH]c2ccccc12	-6.8	-11.2	-6.4	-14.7	3.8	21.4*
CC(=NNS(=O)(=O)c1cccc([N+](=O)[O-])c1)c1cccnc1	·	·	·	·	-38.2	·
Cc1ccc(-c2csc(NC(=O)CSc3nnc4c(n3)[nH]c3ccccc34)n2)cc1	-6.5	-32.7	-10.4	-7.2	4.6	21.4*
CCC(C)C(C)=NNC(=O)CSc1nc2ccccc2[nH]1 (stereo not given)	·	·	·	·	4.4	·
COc1ccc(CC(C)=NNC(=O)C2COc3ccccc3O2)cc1 (stereo not given)	·	·	·	·	2.1	·
CC1(C)CC(=O)C2=C(C1)N(Cc1ccco1)C(=O)C2(O)C(F)(F)F (stereo not given)	9.9	-7.2	2.8	-3.4	2.6	68.5*
C/C(N)=C(/C#N)C(=O)COC(=O)CCS(=O)(=O)c1ccccc1	1.7	-3.1	15.4	6.8	0.9	1.2
CCC(=O)NCC(c1cccs1)N1CCOCC1 (stereo not given)	-2.9	1.4	1.5	3.8	-1.5	2.1
O=C(OCc1c(Cl)cccc1Cl)c1cccnc1Cl	-2.4	5.4	0.3	31.6*	3.2	-0.7
O=c1oc(C2(O)CCCCC2)cc2ccc(-c3ccc4[nH]ccc4c3)cc12	-0.4	-5.0	9.7	1.8	-1.8	10.9*
Cc1ccc(CNC(=O)c2nnn(CC(=O)Nc3cc(C)cc(C)c3)c2N)cc1	-11.2	-22.8	-18.1	1.5	-1.7	20.2*
CCN(CC(=O)Nc1ccc(NC(C)=O)cc1)C(=O)/C=C/c1cn(-c2ccccc2)nc1-c1ccc(F)cc1	-7.9	-6.3	-8.9	2.1	-12.2	13.7*
CCc1c(C(=O)N/N=C/c2cccs2)nnn1-c1nonc1N	4.2	-0.4	10.5	1.0	·	22.2*
Cc1ccc(CNC(=O)C(=O)NCC2CCCN2S(=O)(=O)c2cc(C)ccc2C)cc1 (stereo not given)	28.0*	2.1	6.5	9.1	4.9	·
C=CCn1c(SCc2ccc(Cl)cc2)nc2c1c(=O)[nH]c(=O)n2C	25.2*	6.3	8.5	2.1	1.6	-1.8
Cc1cc(Cl)ccc1OC(C)C(=O)Nc1ccc(S(=O)(=O)Nc2cnc3ccccc3n2)cc1 (stereo not given)	2.5	-2.1	-0.7	13.6	-7.0	13.6*
O=c1cc(-c2ccc(O)cc2)oc2ccc3ccccc3c12	-7.9	-14.9	-2.1	1.8	2.8	24.5*
CC(Oc1ccc(Br)cc1)C(=O)Nc1nnc(C2CC2)s1 (stereo not given)	25.9*	1.9	2.6	3.1	3.7	1.0
Cn1c(=O)[nH]c(=O)c2c1nc(N1CCCCCC1)n2Cc1cccc2ccccc12	5.3	5.2	3.3	3.2	32.4*	-2.3
Cc1ccc(C=NNC(=O)c2nnn(-c3nonc3N)c2CSc2ccccc2)cc1	·	·	·	·	3.0	·
O=C(NCc1ccccc1)C(=O)NCC1OCCCN1S(=O)(=O)c1cccs1 (stereo not given)	14.6	2.2	-5.3	8.7	6.8	-2.1
CN(C)S(=O)(=O)c1cccc(NC(=O)COC(=O)c2cc(-c3cccc(Br)c3)nc3ccccc23)c1	-9.7	8.8	-16.9	6.5	-3.7	21.9*
CN(NS(=O)(=O)c1ccc(Cl)cc1)c1ncc(C(F)(F)F)cc1Cl	27.9*	-1.6	4.5	-3.4	0.6	0.1
